Assay results as given in ChEMBL document CHEMBL1926577, “Novel 1,3,4-heterodiazole analogues: synthesis and in-vitro antitumor activity” (2012).

What was measured:
Type in all cases: functional
CAKI-1 = experiment: Growth inhibition of human Caki1 cells at 10 uM after 48 hrs by coulter counter method; conditions: CAKI-1, 48 h, read-out: GI
Outline: (§1)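 NCI 60-cell-line panel, single dose. Compound dissolved first in DMSO, then diluted in phosphate-buffered saline so that every final dilution held under 1% DMSO. Duplicate wells received cells at 6 × 10⁴ cells/ml. Controls held PBS/DMSO at the same dilution. Plates were incubated 48 h at 37 °C under 5% CO₂. Cells were then diluted 10-fold in saline and counted on a Coulter counter, with counts corrected for the dilution. Results are given as percent growth inhibition.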

A498 = experiment: Growth inhibition of human A498 cells at 10 uM after 48 hrs by coulter counter method; conditions: A498, 48 h, read-out: GI; outline: as §1
BT-549 = experiment: Growth inhibition of human BT549 cells at 10 uM after 48 hrs by coulter counter method; conditions: BT-549, 48 h, read-out: GI; outline: as §1
A549 = experiment: Growth inhibition of human A549 cells at 10 uM after 48 hrs by coulter counter method; conditions: A549, 48 h, read-out: GI; outline: as §1
UO-31 = experiment: Growth inhibition of human UO31 cells at 10 uM after 48 hrs by coulter counter method; conditions: UO-31, 48 h, read-out: GI; outline: as §1
CCRF-CEM = experiment: Growth inhibition of human CCRF-CEM cells at 10 uM after 48 hrs by coulter counter method; conditions: read-out: GI; outline: as §1
SK-MEL-2 = experiment: Growth inhibition of human SK-MEL-2 cells at 10 uM after 48 hrs by coulter counter method; conditions: SK-MEL-2, 48 h, read-out: GI; outline: as §1
786-0 = experiment: Growth inhibition of human 786-0 cells at 10 uM after 48 hrs by coulter counter method; conditions: 786-0, 48 h, read-out: GI; outline: as §1
NCI-H23 = experiment: Growth inhibition of human NCI-H23 cells at 10 uM after 48 hrs by coulter counter method; conditions: NCI-H23, 48 h, read-out: GI; outline: as §1
TK-10 = experiment: Growth inhibition of human TK10 cells at 10 uM after 48 hrs by coulter counter method; conditions: TK-10, 48 h, read-out: GI; outline: as §1
SNB-19 = experiment: Growth inhibition of human SNB19 cells at 10 uM after 48 hrs by coulter counter method; conditions: SNB-19, 48 h, read-out: GI; outline: as §1
U-251 = experiment: Growth inhibition of human U251 cells at 10 uM after 48 hrs by coulter counter method; conditions: U-251, 48 h, read-out: GI; outline: as §1
NCI-H226 = experiment: Growth inhibition of human NCI-H226 cells at 10 uM after 48 hrs by coulter counter method; conditions: NCI-H226, 48 h, read-out: GI; outline: as §1
SF-268 = experiment: Growth inhibition of human SF268 cells at 10 uM after 48 hrs by coulter counter method; conditions: SF-268, 48 h, read-out: GI; outline: as §1
UACC-62 = experiment: Growth inhibition of human UACC62 cells at 10 uM after 48 hrs by coulter counter method; conditions: UACC-62, 48 h, read-out: GI; outline: as §1
SF-295 = experiment: Growth inhibition of human SF295 cells at 10 uM after 48 hrs by coulter counter method; conditions: SF-295, 48 h, read-out: GI; outline: as §1
SR = experiment: Growth inhibition of human SR cells at 10 uM after 48 hrs by coulter counter method; conditions: read-out: GI; outline: as §1
HCT-116 = experiment: Growth inhibition of human HCT116 cells at 10 uM after 48 hrs by coulter counter method; conditions: HCT-116, 48 h, read-out: GI; outline: as §1
T47D = experiment: Growth inhibition of human T47D cells at 10 uM after 48 hrs by coulter counter method; conditions: read-out: GI; outline: as §1
LOX IMVI = experiment: Growth inhibition of human LOXIMVI cells at 10 uM after 48 hrs by coulter counter method; conditions: read-out: GI; outline: as §1
NCI-H322M = experiment: Growth inhibition of human NCI-H322M cells at 10 uM after 48 hrs by coulter counter method; conditions: read-out: GI; outline: as §1
SN12C = experiment: Growth inhibition of human SN12C cells at 10 uM after 48 hrs by coulter counter method; conditions: read-out: GI; outline: as §1
EKVX = experiment: Growth inhibition of human EKVX cells at 10 uM after 48 hrs by coulter counter method; conditions: read-out: GI; outline: as §1
MOLT-4 = experiment: Growth inhibition of human MOLT4 cells at 10 uM after 48 hrs by coulter counter method; conditions: MOLT-4, 48 h, read-out: GI; outline: as §1
M14 = experiment: Growth inhibition of human M14 cells at 10 uM after 48 hrs by coulter counter method; conditions: M14, 48 h, read-out: GI; outline: as §1
Malme-3M = experiment: Growth inhibition of human MALME-3M cells at 10 uM after 48 hrs by coulter counter method; conditions: read-out: GI; outline: as §1
UACC-257 = experiment: Growth inhibition of human UACC257 cells at 10 uM after 48 hrs by coulter counter method; conditions: UACC-257, 48 h, read-out: GI; outline: as §1
ACHN = experiment: Growth inhibition of human ACHN cells at 10 uM after 48 hrs by coulter counter method; conditions: read-out: GI; outline: as §1
MDA-MB-468 = experiment: Growth inhibition of human MDA-MB-468 cells at 10 uM after 48 hrs by coulter counter method; conditions: MDA-MB-468, 48 h, read-out: GI; outline: as §1
IGROV-1 = experiment: Growth inhibition of human IGROV1 cells at 10 uM after 48 hrs by coulter counter method; conditions: IGROV-1, 48 h, read-out: GI; outline: as §1
SNB-75 = experiment: Growth inhibition of human SNB75 cells at 10 uM after 48 hrs by coulter counter method; conditions: SNB-75, 48 h, read-out: GI; outline: as §1
HCT-15 = experiment: Growth inhibition of human HCT15 cells at 10 uM after 48 hrs by coulter counter method; conditions: HCT-15, 48 h, read-out: GI; outline: as §1
SK-MEL-28 = experiment: Growth inhibition of human SK-MEL-28 cells at 10 uM after 48 hrs by coulter counter method; conditions: SK-MEL-28, 48 h, read-out: GI; outline: as §1
HT-29 = experiment: Growth inhibition of human HT-29 cells at 10 uM after 48 hrs by coulter counter method; conditions: HT-29, 48 h, read-out: GI; outline: as §1
K562 = experiment: Growth inhibition of human K562 cells at 10 uM after 48 hrs by coulter counter method; conditions: K562, 48 h, read-out: GI; outline: as §1
HL-60(TB) = experiment: Growth inhibition of human HL-60(TB) cells at 10 uM after 48 hrs by coulter counter method; conditions: HL-60, 48 h, read-out: GI
Outline: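 Single-dose screen on the NCI 60-line panel (leukemia subpanel). Compound is dissolved in DMSO and diluted in PBS, with final DMSO below 1%. Duplicate wells hold 6 × 10⁴ cells/ml at 37 °C, 5% CO₂, for 48 h. Cells are counted by Coulter counter after 10-fold saline dilution. Read-out is percent growth versus PBS/DMSO controls, expressed as % growth inhibition.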

SK-MEL-5 = experiment: Growth inhibition of human SK-MEL-5 cells at 10 uM after 48 hrs by coulter counter method; conditions: SK-MEL-5, 48 h, read-out: GI; outline: as §1
NCI/ADR-RES = experiment: Growth inhibition of human NCI/ADR-RES cells at 10 uM after 48 hrs by coulter counter method; conditions: read-out: GI; outline: as §1
MDA-MB-435 = experiment: Growth inhibition of human MDA-MB-435 cells at 10 uM after 48 hrs by coulter counter method; conditions: MDA-MB-435, 48 h, read-out: GI; outline: as §1
PC-3 = experiment: Growth inhibition of human PC3 cells at 10 uM after 48 hrs by coulter counter method; conditions: PC-3, 48 h, read-out: GI; outline: as §1
MCF7 = experiment: Growth inhibition of human MCF7 cells at 10 uM after 48 hrs by coulter counter method; conditions: MCF7, 48 h, read-out: GI; outline: as §1
OVCAR-8 = experiment: Growth inhibition of human OVCAR8 cells at 10 uM after 48 hrs by coulter counter method; conditions: OVCAR-8, 48 h, read-out: GI; outline: as §1
KM12 = experiment: Growth inhibition of human KM12 cells at 10 uM after 48 hrs by coulter counter method; conditions: KM12, 48 h, read-out: GI; outline: as §1
NCI-H522 = experiment: Growth inhibition of human NCI-H522 cells at 10 uM after 48 hrs by coulter counter method; conditions: NCI-H522, 48 h, read-out: GI; outline: as §1

O=C1N=C2OC(c3ccc(Cl)cc3)=NN2C1=O
inhibition of growth at 10 µM (CAKI-1): < 10% | inhibition of growth at 10 µM (A498): < 10% | inhibition of growth at 10 µM (BT-549): < 10% | inhibition of growth at 10 µM (A549): < 10% | inhibition of growth at 10 µM (UO-31): 11.7% | inhibition of growth at 10 µM (CCRF-CEM): < 10% | inhibition of growth at 10 µM (SK-MEL-2): < 10% | inhibition of growth at 10 µM (786-0): < 10% | inhibition of growth at 10 µM (NCI-H23): < 10% | inhibition of growth at 10 µM (TK-10): < 10% | inhibition of growth at 10 µM (SNB-19): < 10% | inhibition of growth at 10 µM (U-251): < 10% | inhibition of growth at 10 µM (NCI-H226): < 10% | inhibition of growth at 10 µM (SF-268): < 10% | inhibition of growth at 10 µM (UACC-62): < 10% | inhibition of growth at 10 µM (SF-295): < 10% | inhibition of growth at 10 µM (SR): 12.1% | inhibition of growth at 10 µM (HCT-116): < 10% | inhibition of growth at 10 µM (T47D): < 10% | inhibition of growth at 10 µM (LOX IMVI): < 10% | inhibition of growth at 10 µM (NCI-H322M): < 10% | inhibition of growth at 10 µM (SN12C): < 10% | inhibition of growth at 10 µM (EKVX): < 10% | inhibition of growth at 10 µM (MOLT-4): < 10% | inhibition of growth at 10 µM (M14): < 10% | inhibition of growth at 10 µM (Malme-3M): < 10% | inhibition of growth at 10 µM (UACC-257): < 10% | inhibition of growth at 10 µM (ACHN): < 10% | inhibition of growth at 10 µM (MDA-MB-468): < 10% | inhibition of growth at 10 µM (IGROV-1): < 10% | inhibition of growth at 10 µM (SNB-75): < 10% | inhibition of growth at 10 µM (HCT-15): < 10% | inhibition of growth at 10 µM (SK-MEL-28): < 10% | inhibition of growth at 10 µM (HT-29): < 10% | inhibition of growth at 10 µM (K562): 13.6% | inhibition of growth at 10 µM (HL-60(TB)): 15% | inhibition of growth at 10 µM (SK-MEL-5): < 10% | inhibition of growth at 10 µM (NCI/ADR-RES): < 10% | inhibition of growth at 10 µM (MDA-MB-435): < 10% | inhibition of growth at 10 µM (PC-3): < 10% | inhibition of growth at 10 µM (MCF7): < 10% | inhibition of growth at 10 µM (OVCAR-8): < 10% | inhibition of growth at 10 µM (KM12): < 10% | inhibition of growth at 10 µM (NCI-H522): < 10%
